Data set [1] can be described thus: Cytotoxicity against African green monkey Vero cells assessed as reduction in cell viability incubated for 72 hrs by alamar blue staining based assay. The following applies: chlorocebus sabaeus. In kind it is toxicity. In short, it runs like this: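 Vero cells seeded at about 2 × 10^3 per well, 37 °C, 5% CO2. Compound added after 24 h and incubated 72 h. AlamarBlue (1:10 v/v) then added for 3 h in the dark, read at Ex/Em 560/590 nm. CC50 is the lowest concentration causing 50% loss of viability.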
(Alamar Blue is a resazurin reagent that responds to reducing activity.)

Data set [2] concerns the target T1, Cell division protein FtsZ (Staphylococcus aureus) (UniProt P0A031).
T1 sequence (whole entry): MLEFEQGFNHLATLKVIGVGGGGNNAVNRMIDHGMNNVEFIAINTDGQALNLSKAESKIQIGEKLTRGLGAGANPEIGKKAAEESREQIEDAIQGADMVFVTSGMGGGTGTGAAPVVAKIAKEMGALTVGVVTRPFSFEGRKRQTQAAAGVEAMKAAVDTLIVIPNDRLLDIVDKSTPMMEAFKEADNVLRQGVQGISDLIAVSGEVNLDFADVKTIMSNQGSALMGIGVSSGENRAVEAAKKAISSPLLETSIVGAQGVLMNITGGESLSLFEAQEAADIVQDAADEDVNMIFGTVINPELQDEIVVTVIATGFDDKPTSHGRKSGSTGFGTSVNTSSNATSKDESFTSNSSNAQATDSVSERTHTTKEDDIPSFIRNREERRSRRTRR
The data set is described as follows: Inhibition of recombinant Staphylococcus aureus FtsZ-mediated GTPase activity preincubated for 10 mins followed by GTP addition measured after 30 mins by absorbance based assay. The following applies: dose <= 35.0 µg/ml, time 40.0 min. In short, it runs like this:
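S. aureus FtsZ (6 µM) preincubated 10 min at room temperature with a range of compound concentrations in 50 mM Hepes-KOH. KCl 300 mM, MgCl2 5 mM and GTP 1 mM then added, 30 min at 37 °C. Reaction quenched with Cytophos reagent for 10 min; released phosphate read at 620 nm.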

The nature of data set [3]: AUC (0 to infinity) in ICR mouse at 5 mg/kg, po measured for 0.25 to 24 hrs by LC-MS/MS analysis. In kind it is ADME, organism-based. On the set-up: time upper 24 hrs, time lower 0.25 hrs, dose 5 mg/kg, route po. The following applies: in vivo. In short, it runs like this:
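Male ICR mice dosed orally with a solution of 5% DMSO, 4% ethanol, 5% Cremophor EL and 86% water. Blood collected at 15, 30 min, 1, 2, 4, 6, 8 and 24 h; plasma stored at -20 °C. Plasma levels measured by LC-MS/MS; parameters by non-compartmental analysis, with bioavailability relative to the 1 mg/kg iv dose.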

Each structure is given as a SMILES string. Active and inactive are the calls of the source. No cut-off for these calls is given here.

For the compound `Cc1cc(Cl)ccc1-c1cccc(COc2ccc(F)c(C(N)=O)c2F)c1`, the CC50 (in general, the concentration at which the toxic effect on the cells reaches its halfway point) at 72 h in data set [1] was over 20 µg/mL. Moreover, in data set [2], the inhibition entry is “Active”. Moreover, the AUC(0-inf) – broadly, total exposure, with the tail of the curve extrapolated – in data set [3] was 559 ng·h/mL.

The values are drawn from ChEMBL document CHEMBL5338714, “Design, synthesis and biological evaluation of biphenyl-benzamides as potent FtsZ inhibitors” (Eur J Med Chem, 2022).
